Experimental data from ChEMBL document CHEMBL3351252, “Design, synthesis, and structure-activity relationship studies of a series of [4-(4-carboxamidobutyl)]-1-arylpiperazines: insights into structural features contributing to dopamine D3 versus D2 receptor subtype selectivity” (J Med Chem, 2014).
The source made the active and inactive calls. The calls are words filed in the database; no cut-off is given here.

Tests used:
D(2) dopamine receptor [1] = target: T1, D(2) dopamine receptor (Homo sapiens, UniProt P14416); assay: Displacement of [125I]IABN from human D2LR expressed in HEK293 cell membranes by gamma counting method
T1 sequence (P14416 whole entry): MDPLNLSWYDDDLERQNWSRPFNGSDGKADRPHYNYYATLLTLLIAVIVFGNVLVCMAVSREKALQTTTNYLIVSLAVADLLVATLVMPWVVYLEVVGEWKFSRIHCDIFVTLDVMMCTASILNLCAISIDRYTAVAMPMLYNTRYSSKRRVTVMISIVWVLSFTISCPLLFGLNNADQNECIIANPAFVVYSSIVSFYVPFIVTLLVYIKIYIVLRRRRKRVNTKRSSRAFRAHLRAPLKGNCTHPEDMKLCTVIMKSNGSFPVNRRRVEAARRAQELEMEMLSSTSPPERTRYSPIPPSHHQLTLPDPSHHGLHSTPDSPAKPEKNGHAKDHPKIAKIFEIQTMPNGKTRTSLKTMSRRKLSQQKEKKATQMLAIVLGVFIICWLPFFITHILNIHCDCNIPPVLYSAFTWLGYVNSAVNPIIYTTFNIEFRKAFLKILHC

D(3) dopamine receptor [2] = target: T2, D(3) dopamine receptor (Homo sapiens, UniProt P35462); assay: Antagonist activity against D3R in human U2OS cells assessed as inhibition of (+)-PD128907-induced beta-arrestin translocation by beta-galactosidase based beta-arrestin recruitment assay; type: cell-based
T2 sequence (P35462 whole entry): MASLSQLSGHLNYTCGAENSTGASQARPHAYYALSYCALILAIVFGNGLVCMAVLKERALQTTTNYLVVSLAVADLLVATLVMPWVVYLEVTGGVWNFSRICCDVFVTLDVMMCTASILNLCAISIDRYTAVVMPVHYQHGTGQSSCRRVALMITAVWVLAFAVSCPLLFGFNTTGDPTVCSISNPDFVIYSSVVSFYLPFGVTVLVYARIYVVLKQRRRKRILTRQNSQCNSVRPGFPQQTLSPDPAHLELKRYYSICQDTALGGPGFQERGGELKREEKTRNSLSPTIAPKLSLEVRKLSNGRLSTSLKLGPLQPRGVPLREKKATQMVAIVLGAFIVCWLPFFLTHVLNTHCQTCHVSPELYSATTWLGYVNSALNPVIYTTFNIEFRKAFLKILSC

Homo sapiens [3] = organism: Homo sapiens; assay: Selectivity index, ratio of Ki for human D2LR to Ki or human D3R
D(2) dopamine receptor [4] = target: T1, D(2) dopamine receptor; assay: Antagonist activity against human D2LR expressed in CHOK1 cells assessed as inhibition of pergolide-induced beta-arrestin translocation by beta-galactosidase based beta-arrestin recruitment assay; type: cell-based, CHO-K1
D(3) dopamine receptor [5] = target: T2, D(3) dopamine receptor; assay: Inverse agonist activity at D3R in human U2OS cells assessed as inhibition of basal activity at 500 nM by beta-galactosidase based beta-arrestin recruitment assay; type: cell-based
Homo sapiens [6] = organism: Homo sapiens; assay: Selectivity index, ratio of IC50 for human D2LR to IC50 for human D3R by beta-galactosidase based beta-arrestin recruitment assay
D(3) dopamine receptor [7] = target: T2, D(3) dopamine receptor; assay: Displacement of [125I]IABN from human D3R expressed in HEK293 cell membranes by gamma counting method
D(2) dopamine receptor [8] = target: T1, D(2) dopamine receptor; assay: Agonist activity at human D2LR expressed in CHO-K1 cells assessed as stimulation of basal activity by beta-galactosidase based beta-arrestin recruitment assay; type: cell-based
In short: (§1)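 CHO-K1 cells expressing human D2L receptor, β-arrestin/β-galactosidase fragment-complementation assay. Cells plated 2500/well and grown 48 h at 37 °C. Test compounds given at 11 half-log points from 5 μM, 120 min at 37 °C. Detection reagent added and chemiluminescence read. Results given as % stimulation or inhibition of basal luminescence. Compounds counterscreened for β-gal inhibition.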

D(2) dopamine receptor [9] = target: T1, D(2) dopamine receptor; assay: Agonist activity at human D2R expressed in CHO cells assessed as stimulation of mitogenesis at 10 uM after 24 hrs by [3H]thymidine uptake assay relative to quinpirole; type: cell-based
In short: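 CHOp-D2 cells grown 48–72 h, then serum-starved 24 h. Exposed to 10 μM compound in serum-free α-MEM for 24 h at 37 °C. Pulsed 2 h with 0.25 μCi [3H]thymidine, trypsinized, filtered and counted. Stimulation expressed relative to maximal quinpirole. Two independent experiments.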

D(2) dopamine receptor [10] = target: T1, D(2) dopamine receptor; assay: Antagonist activity against human D2R expressed in CHO cells assessed as inhibition of quinpirole-induced mitogenesis after 24 hrs by [3H]thymidine uptake assay; type: cell-based
In short: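 Serum-starved CHOp-D2 or CHOp-D3 cells given serial dilutions of test compound plus quinpirole (30 nM final). Incubated at 37 °C for 24 h (D2) or 16 h (D3). Then 2 h [3H]thymidine pulse, filtration and counting.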

D(2) dopamine receptor [11] = target: T1, D(2) dopamine receptor; assay: Agonist activity against human D2R expressed in HEK293 cells assessed as inhibition of forskolin-induced adenyl cyclase activity at 10 times Ki relative to quinpirole; type: functional, cell-based
In short: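 Whole HEK 293 cells expressing human D2R, prelabelled with [2,8-3H]adenine for 75 min at 37 °C, then given 0.1 mM IBMX. […] Stopped with TCA. [3H]cAMP separated on Dowex/alumina. Inhibition normalized to 1 μM quinpirole. Mean ± SEM of ≥3 experiments.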

D(2) dopamine receptor [12] = target: T1, D(2) dopamine receptor; assay: Inverse agonist activity at human D2LR expressed in CHO-K1 cells assessed as inhibition of basal activity by beta-galactosidase based beta-arrestin recruitment assay; type: cell-based; in short: as §1
D(2) dopamine receptor [13] = target: T1, D(2) dopamine receptor; conditions: CHO, 1 uM
D(3) dopamine receptor [14] = target: T2, D(3) dopamine receptor; conditions: CHO, 1 uM
D(3) dopamine receptor [15] = target: T2, D(3) dopamine receptor; conditions: CHO, 10 uM
D(3) dopamine receptor [16] = target: D(3) dopamine receptor (Homo sapiens, UniProt P35462, S182I); assay: Displacement of [125I]IABN from human D3R S182I mutant expressed in HEK293 cell membranes by gamma counting method
Sequence of D(3) dopamine receptor (Homo sapiens, UniProt P35462, S182I) (P35462 as listed by the source S182I): as the sequence (P35462 whole entry) above, with G9S, S182I counted along it
In short: (§2)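 Membranes from HEK 293 cells stably expressing receptor, prepared in 50 mM Tris-HCl pH 7.4/10 mM EDTA/150 mM NaCl and stored at −80 °C. […] Nonspecific binding defined with 2 μM (+)-butaclamol. Filtered, gamma counted. IC50 from single-site nonlinear regression, converted to Ki.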

D(3) dopamine receptor [17] = target: T2, D(3) dopamine receptor; assay: Displacement of [125I]IABN from wild type human D3R expressed in HEK293 cell membranes by gamma counting method; in short: as §2
D(2) dopamine receptor [18] = target: T1, D(2) dopamine receptor; assay: Displacement of [125I]IABN from wild type human D2R expressed in HEK293 cell membranes by gamma counting method
D(3) dopamine receptor [19] = target: D(3) dopamine receptor (Homo sapiens, UniProt P35462, E90A); assay: Displacement of [125I]IABN from human D3R E90A mutant expressed in HEK293 cell membranes by gamma counting method; in short: as §2
Sequence of D(3) dopamine receptor (Homo sapiens, UniProt P35462, E90A) (P35462 as listed by the source E90A): as the sequence (P35462 whole entry) above, with G9S, E90A counted along it

D(2) dopamine receptor [20] = target: T1, D(2) dopamine receptor; assay: Displacement of [125I]IABN from chimeric human D2 receptor possessing extracellular loop II of D3 receptor expressed in HEK293 cell membranes by gamma counting method
D(2) dopamine receptor [21] = target: T1, D(2) dopamine receptor; conditions: CHO-K1, 500 nM
D(3) dopamine receptor [22] = target: D(3) dopamine receptor (Homo sapiens, UniProt P35462, E90Q); assay: Displacement of [125I]IABN from human D3R E90Q mutant expressed in HEK293 cell membranes by gamma counting method; in short: as §2
Sequence of D(3) dopamine receptor (Homo sapiens, UniProt P35462, E90Q) (P35462 as listed by the source E90Q): as the sequence (P35462 whole entry) above, with G9S, E90Q counted along it

D(3) dopamine receptor [23] = target: T2, D(3) dopamine receptor; assay: Displacement of [125I]IABN from chimeric human D3 receptor possessing extracellular loop II of D2 receptor expressed in HEK293 cell membranes by gamma counting method; in short: as §2

SMILES	Ki (D(2) dopamine receptor [1]) [nM]	IC50 (D(3) dopamine receptor [2]) [nM]	Ratio Ki (Homo sapiens [3])	IC50 (D(2) dopamine receptor [4]) [nM]	Ratio IC50 (Homo sapiens [6])	Ki (D(3) dopamine receptor [7]) [nM]	Activity (D(2) dopamine receptor [8])	inhibition (D(2) dopamine receptor [11]) [%]	inhibition (D(2) dopamine receptor [12])	other results
CN(C)Cc1c(C(=O)NCCCCN2CCN(c3cc(C(F)(F)F)nc(C(C)(C)C)n3)CC2)[nH]c2ccccc12	527	14	21	311	22	25	–	–	–	inhibition (D(3) dopamine receptor [5]): < 21%
COc1ccccc1N1CCN(CCCCNC(=O)c2cn3ccccc3n2)CC1	19	0.7	5.4	6.6	9.4	3.5	inactive	25	inactive	Activity (D(2) dopamine receptor [9]): < 20%; IC50 (D(2) dopamine receptor [10]): 26 nM
CC(C)(C)c1nc(N2CCN(CCCCNC(=O)c3nc4ccccc4[nH]3)CC2)cc(C(F)(F)F)n1	336	8.5	78	301	35	4.3	inactive	5.6	inactive	Activity (D(2) dopamine receptor [9]): < 20%; IC50 (D(2) dopamine receptor [10]): 490 nM
O=C(NCCCCN1CCN(c2ccccc2)CC1)c1cn2ccccc2n1	178	–	18	–	–	10	–	–	–	–
Cc1nc(N2CCN(CCCCNC(=O)c3cn4ccccc4n3)CC2)cc(C(F)(F)F)n1	24900	–	12	–	–	2010	–	–	–	–
O=C(NCCCCN1CCN(c2ncnc3ccccc23)CC1)c1cn2ccccc2n1	–	409	4.5	248	0.6	–	inactive	19	inactive	–
O=C(NCCCCN1CCN(c2ccnc3ccccc23)CC1)c1cn2ccccc2n1	–	52	29	161	3.1	20	inactive	1.4	inactive	–
O=C(NCCCCN1CCN(c2cccc(Cl)c2Cl)CC1)c1cn2ccccc2n1	12	0.2	40	91	455	0.3	inactive	45	inactive	inhibition (D(2) dopamine receptor [13]): < 30%; Activity (D(2) dopamine receptor [9]): < 20%; IC50 (D(2) dopamine receptor [10]): 55 nM; inhibition (D(3) dopamine receptor [14]): < 30%
CC(C)(C)c1nc(N2CCN(CCCCNC(=O)c3cc4ccccc4[nH]3)CC2)cc(C(F)(F)F)n1	913	5.6	83	418	75	11	inactive	–	inactive	–
CC(C)(C)c1cc(N2CCN(CCCCNC(=O)c3cn4ccccc4n3)CC2)cc(C(C)(C)C)c1	1300	–	11	–	–	124	–	–	–	–
CC(C)(C)c1nc(N2CCN(CCCCNC(=O)c3cn4ccncc4n3)CC2)cc(C(F)(F)F)n1	–	0.3	56	49	163	–	inactive	–	inactive	inhibition (D(2) dopamine receptor [13]): < 30%; Activity (D(2) dopamine receptor [9]): < 20%; inhibition (D(3) dopamine receptor [15]): 40%; inhibition (D(3) dopamine receptor [14]): < 30%
CN(C)Cc1c(C(=O)NCCCCN2CCN(c3cc(C(F)(F)F)nc(C(C)(C)C)n3)CC2)nc2ccccn12	–	–	10	–	30	–	inactive	8.9	inactive	Ki (D(3) dopamine receptor [16]): 16 nM; Ki (D(3) dopamine receptor [17]): 9.1 nM; Ki (D(2) dopamine receptor [18]): 191 nM; Ki (D(3) dopamine receptor [19]): 16 nM; Ki (D(2) dopamine receptor [20]): 72 nM; inhibition (D(2) dopamine receptor [21]): < 30%; Ki (D(3) dopamine receptor [22]): 19 nM; Ki (D(3) dopamine receptor [23]): 27 nM
CN(C)Cc1cccc2nc(C(=O)NCCCCN3CCN(c4cc(C(F)(F)F)nc(C(C)(C)C)n4)CC3)cn12	–	–	11	–	9.7	–	inactive	–	inactive	Ki (D(3) dopamine receptor [16]): 24 nM; Ki (D(3) dopamine receptor [17]): 16 nM; Ki (D(2) dopamine receptor [18]): 245 nM; Ki (D(3) dopamine receptor [19]): 12 nM; Ki (D(2) dopamine receptor [20]): 176 nM; Ki (D(3) dopamine receptor [22]): 12 nM; Ki (D(3) dopamine receptor [23]): 44 nM
Cc1cc(N2CCN(CCCCNC(=O)c3cn4ccccc4n3)CC2)nc(C(F)(F)F)n1	3650	–	25	–	–	148	–	–	–	–
CC(C)(C)c1nc(N2CCN(CCCCNC(=O)c3sc4ncccc4c3N)CC2)cc(C(F)(F)F)n1	481	–	14	–	–	35	–	–	–	–
CC(C)(C)c1nc(N2CCN(CCCCNC(=O)c3cn4cccnc4n3)CC2)cc(C(F)(F)F)n1	–	0.4	36	37	93	–	inactive	9.2	inactive	Activity (D(2) dopamine receptor [9]): < 1%
CC(C)(C)c1nc(N2CCN(CCCCNC(=O)c3cn4ccccc4n3)CC2)cc(C(F)(F)F)n1	–	0.6	–	–	435	–	inactive	-1.9	inactive	Ki (D(3) dopamine receptor [16]): 12 nM; Ki (D(3) dopamine receptor [17]): 8.4 nM; inhibition (D(2) dopamine receptor [13]): < 30%; Activity (D(2) dopamine receptor [9]): 0%; Ki (D(2) dopamine receptor [18]): 702 nM; Ki (D(3) dopamine receptor [19]): 13 nM; Ki (D(2) dopamine receptor [20]): 148 nM; inhibition (D(3) dopamine receptor [15]): 40%; Ki (D(3) dopamine receptor [22]): 20 nM; Ki (D(3) dopamine receptor [23]): 40 nM; inhibition (D(3) dopamine receptor [14]): < 30%
N#Cc1cc(N2CCN(CCCCNC(=O)c3cn4ccccc4n3)CC2)cc(C(F)(F)F)c1	191	–	30	–	–	6.4	–	–	–	–
CC(C)(C)c1nc(N2CCN(CCCCNC(=O)[C@H]3CC[C@H](c4ccccc4)CC3)CC2)cc(C(F)(F)F)n1	–	–	–	–	–	–	inactive	–	inactive	inhibition (D(2) dopamine receptor [13]): < 30%; inhibition (D(3) dopamine receptor [15]): 40%; inhibition (D(3) dopamine receptor [14]): < 30%
CC(C)(C)c1nc(N2CCN(CCCCNC(=O)c3cc4cccnc4s3)CC2)cc(C(F)(F)F)n1	683	–	21	–	–	32	–	–	–	–
O=C(NCCCCN1CCN(c2ccc3ccccc3n2)CC1)c1cn2ccccc2n1	1560	–	20	–	–	77	–	–	–	–
O=C(NCCCCN1CCN(c2cccc(C(F)(F)F)c2)CC1)c1cn2ccccc2n1	162	1.8	56	60	33	2.9	inactive	32	inactive	–
CC(C)(C)c1cc(N2CCN(CCCCNC(=O)c3cn4ccccc4n3)CC2)nc(C(C)(C)C)n1	–	–	19	–	–	–	–	–	–	–
CC(C)(C)c1nc(N2CCN(CCCCNC(=O)c3cn4nc(Cl)ccc4n3)CC2)cc(C(F)(F)F)n1	–	–	–	22	–	–	inactive	–	inactive	Activity (D(2) dopamine receptor [9]): < 1%
